CHRM4 agonist: CHRM4 agonism in calcium assay; CHO-K1 hM4/Gqi5, Fluo-8 calcium fluorescence; vehicle 0%, full acetylcholine response 100%; activation, % at 3 µM; 360,000 tested, 0.14% active;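 active = activation above the run mean over all test wells plus 3 SD, cut at about 32% in these data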;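 also: peak over basal fluorescence ratio per well then scaled between controls; 0% = DMSO wells and 100% = acetylcholine at EC100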
Target sequence (P08173 whole entry, looked up): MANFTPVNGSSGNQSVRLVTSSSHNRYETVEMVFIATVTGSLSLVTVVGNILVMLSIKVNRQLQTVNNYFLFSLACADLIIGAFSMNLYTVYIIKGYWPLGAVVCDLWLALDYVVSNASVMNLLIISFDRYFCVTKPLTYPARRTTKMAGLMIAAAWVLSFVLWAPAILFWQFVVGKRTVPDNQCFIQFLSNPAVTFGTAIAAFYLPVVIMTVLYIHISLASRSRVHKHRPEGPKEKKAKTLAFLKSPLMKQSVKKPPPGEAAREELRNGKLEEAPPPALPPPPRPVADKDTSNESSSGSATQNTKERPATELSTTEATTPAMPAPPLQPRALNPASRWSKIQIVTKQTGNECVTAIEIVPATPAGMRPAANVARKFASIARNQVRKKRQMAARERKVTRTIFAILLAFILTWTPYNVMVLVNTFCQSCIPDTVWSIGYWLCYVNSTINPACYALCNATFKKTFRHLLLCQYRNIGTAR
CHRM5 antagonist: blocks acetylcholine activation of human M5 receptor | CHO-hM5 cells, Fluo-8 calcium fluorescence, ACh EC80 | inhibition, % at 3 µM | 360,000 tested, 0.59% active;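 active = inhibition above a per-plate cutoff, the mean of that plate's test compounds plus 3 SD, cut at about 27% in these data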;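 also: 0% = acetylcholine EC80 with DMSO and 100% = DMSO without agonist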
M4 antag: antagonists of human muscarinic M4 receptor (CHRM4) | CHO-hM4 cells, ACh EC80, Fluo-8 calcium fluorescence | 360,000 tested, 0.73% active | inhibition, % at 3 µM | P08173;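 active = inhibition above its plate's cutoff, the mean inhibition of sample wells plus 3 SD, cut at about 27% in these data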;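 also: 0% = acetylcholine EC80 with DMSO and 100% = DMSO without agonist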
CHRM4 PAM: potentiates acetylcholine response at human M4 receptor; 360,000 tested, 0.4% active; activation, % at 3 µM; P08173; AID 624126; CHO-K1 hM4/Gqi5, Fluo-8 calcium fluorescence, ACh EC20; 0% = ACh EC20, 100% = maximal ACh;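 active = activation above its plate's cutoff, the mean activation of sample wells plus 3 SD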
CHRM5 PAM: CHRM5 positive allosteric modulation; CHO-K1 hM5, Fluo-8 calcium, ACh EC20 PAM; 0% = ACh EC20, 100% = ACh EC100; activation, % at 3 µM; 360,000 tested, 0.3% active;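 active = activation above the run cutoff, the mean activation of all test compounds plus 3 SD, cut at about 18% in these data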
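Assay system: CHO-K1 hM5 cells / Incubation: Fluo-8 loading 80 min at 37 °C plus 30 min room temperature / Technique: Fluo-8 calcium dye fluorescence, kinetic read / Repeats: single replicate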
M5 ag: agonists of human muscarinic M5 receptor (CHRM5). P08912. CHO-K1 hM5 cells, Fluo-8 calcium fluorescence; 0% DMSO wells, 100% maximal acetylcholine response. activation, % at 3 µM. 360,000 tested, 0.19% active. AID 624037;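 active = activation above the run's mean over test compounds plus 3 SD, cut at about 23% in these data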;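 also: signal is peak over basal fluorescence ratio across the kinetic read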
Active calls of the source: *; + = active, no number. A selection: hits, their analogues and other compounds. The true share with any hit is near 1.8%.

SMILES	CHRM4 agonist	CHRM5 antagonist	M4 antag	CHRM4 PAM	CHRM5 PAM	M5 ag
CN(C(=O)COC(=O)CSc1ccc(C(N)=O)cc1[N+](=O)[O-])C1CCS(=O)(=O)C1 (stereo not given)	1.2	5.0	-0.3	6.2	4.0	3.3
Nc1[nH]n2c(=O)c3c(nc2c1N=Nc1ccc(Cl)cc1)CCCC3	0.1	-0.3	-7.9	9.4	1.4	-1.0
C(=Cc1c[nH]c2ccccc12)c1nccc2ccccc12	4.4	21.9	-5.5	2.0	-4.3	9.9
COc1ccc(NC(=O)c2ccccc2N2C(=O)C3C4C=CC(C5CC45)C3C2=O)c(OC)c1 (stereo not given)	5.5	3.8	-9.1	15.0*	10.9	-0.1
CC(=O)C[C@@H](O)CC(=O)[C@@H]1OC(=O)CCCCCCc2ccccc21	4.5	-2.1	-2.1	3.6	12.4	4.4
CCN(CC)CCSc1nc2ccccc2n1Cc1ccccc1	2.0	40.1*	35.5*	-16.6	-17.2	-7.5
O=C(NCc1ccncc1)/C(=C/c1cccc([N+](=O)[O-])c1)NC(=O)c1ccccc1	5.8	7.6	10.1	-7.4	-1.4	-1.4
CCOC(=O)C1CCCN(c2nc3ccccc3nc2C(C#N)C(=O)OC(C)C)C1 (stereo not given)	1.8	-1.3	-0.2	20.9*	3.6	1.8
COc1ccc(/C=C(/C#N)C(=O)Nc2cc(C)ccc2C)cc1C(=O)O	1.0	2.2	3.6	29.0*	1.2	2.2
O=C(NCCN1CCN(Cc2ccccc2)CC1)Nc1cc(Cl)cc(Cl)c1	44.9*	21.5	43.5*	-53.0	-28.1	12.6
N#CCCn1cc(/C=N/O)c(-c2ccccc2)n1	0.7	-8.0	2.0	19.2	9.5	2.0
Cc1ccccc1N(CC(=O)N1CCc2ccccc2C1)S(C)(=O)=O	0.6	0.8	-2.4	2.2	9.2	-6.3
NS(=O)(=O)c1ccc(Nc2nc(-c3cccc([N+](=O)[O-])c3)cs2)cc1	5.8	7.9	-0.4	-15.9	-13.1	10.3
O=S(=O)(c1ccc(F)cc1)N1CCN(CC(O)COCC2CCCO2)CC1 (stereo not given)	0.6	8.8	5.2	-7.3	4.6	-3.0
CCOC(=O)c1ccc(N2CN(CCc3ccccc3)CNC2=S)cc1	1.3	2.0	5.5	2.5	-2.9	1.0
COc1cccc(NC(=O)CN(C)C(C)C(=O)NC(C)c2ccc(Cl)cc2Cl)c1 (stereo not given)	2.7	-3.0	-10.1	-0.2	3.4	2.2
CCCCOc1ccc(C(=O)O)cc1	0.6	3.0	8.5	8.2	-5.0	-2.0
CCOc1cc(C(=O)NCC(C)CN(C)C)cc(OCC)c1OCC (stereo not given)	0.0	5.8	6.9	0.9	-1.9	-1.4
Cc1cc(C)n2nc(C(=O)N/N=C/c3cccc(Cl)c3)nc2n1	1.2	1.7	0.8	32.2*	-3.2	0.3
CCC(=O)N1CCC1(C)C(=O)Nc1ccc(C)c(C)c1 (stereo not given)	0.4	-5.4	-17.7	3.7	1.1	0.3
Cc1ccc(NC(=O)c2ncn(CCCNCc3ccccc3)n2)cc1C	2.6	0.4	0.4	-0.7	-2.7	0.1
CCn1ncc(CN2CCCC(C(=O)c3cccc(OC(C)C)c3)C2)c1C (stereo not given)	1.2	29.2*	37.8*	-18.2	-13.8	-9.9
COCCNC(=O)C1(C)CCCN(C(=O)c2cccc3ccccc23)C1 (stereo not given)	0.3	29.7*	3.2	1.9	-5.5	0.5
Cc1cc(C(=O)NC(C)C2CC2)c(Cl)cc1Cl (stereo not given)	-0.4	0.8	-16.5	2.6	2.6	0.6
Cc1cccc(S(=O)(=O)NC(=O)C2(C)CCN2C(=O)Cc2ccc(C(C)(C)C)cc2)c1 (stereo not given)	-0.1	4.4	2.8	-3.3	-1.1	-0.2
SMILES	CHRM4 agonist	CHRM5 antagonist	M4 antag	CHRM4 PAM	CHRM5 PAM	M5 ag
Cc1ccc(NC(=O)c2cnccn2)cc1S(=O)(=O)N1CCCCCC1	0.8	28.1*	-0.8	3.0	-3.9	-2.1
O=S(=O)(Nc1ccc(-c2csc(-c3ccccc3)n2)cc1)c1ccc(F)cc1	-0.1	4.6	2.9	31.3*	0.3	-1.2
COc1cc(Cl)c(C)cc1NC(=O)c1ccc(NS(=O)(=O)c2ccc(F)c(F)c2)cc1	0.3	5.0	-9.4	20.0*	7.6	1.2
Cc1cn([C@H]2C[C@H](O)[C@@H](/C=C/C(=O)NCCc3cccs3)O2)c(=O)[nH]c1=O	2.6	-0.6	-4.7	3.3	1.1	1.4
COc1ccc(-n2nc(C(=O)NCC(=O)NCCCN3CCCCCC3)c3ccccc3c2=O)cc1Cl	1.1	0.3	31.8*	-20.6	5.5	-11.6
CCN(C(=O)c1ccc(NC(C)=O)cc1)c1ccccc1	0.5	-6.2	-18.9	19.1*	-1.1	2.0
CC1CC(C)CN(c2ncc3c(n2)CC(c2ccccc2Cl)CC3=O)C1 (stereo not given)	0.2	-8.3	15.6	6.8	7.2	1.1
Cc1ccc(SCCNS(C)(=O)=O)cc1	0.9	-5.9	-3.2	13.7	21.5*	-2.9
COc1ccc(-c2c(-c3ccccc3OC)oc3ccccc23)cc1F	-0.2	7.2	-2.8	10.9	2.4	-1.8
CCOC1=C2CN(S(=O)(=O)c3ccc(C)cc3)[C@@H](c3ccc(CC)cc3)C[C@H]2[C@H]2C(=O)N(c3ccccc3)C(=O)[C@H]2C1	1.1	4.9	-13.2	4.8	0.8	-1.4
CCN(CC)c1ccc2cc(-c3nc4ccccc4[nH]3)c(=O)oc2c1	552.2*	36.4*	25.3	-19.1	-29.0	119.0*
O=C(OCc1ccccc1)N(CCF)c1cn(Cc2ccccc2)c(=O)n(Cc2ccccc2)c1=O	2.2	-0.9	-3.1	-0.7	-2.2	-3.7
Cc1c(CC(=O)O)c(=O)oc2c(C)c3occ(-c4ccccc4)c3cc12	-1.0	12.8	45.9*	-16.1	-0.9	-5.7
Cc1nn(CCOc2ccccc2)c(=O)n1-c1c(F)cccc1F	1.6	-4.1	30.7*	31.5*	1.5	0.4
CCCCOC(=O)CSc1nc(N)c(C#N)c(-c2ccc(OC)cc2)c1C#N	0.8	-21.2	-15.0	7.0	23.1*	-4.1
COc1ccc(NC(=O)C2(C)CCN2Cc2ccc(OC(F)(F)F)cc2)cc1OC (stereo not given)	1.2	3.5	-6.2	5.6	-4.4	-2.9
Cc1ccnc(N/C=C(\C#N)c2nc(-c3cccc(Br)c3)cs2)c1	135.1*	21.2	30.7*	-12.2	-14.2	53.0*

Compound activity deposited in PubChem BioAssay by The Scripps Research Institute Molecular Screening Center.
